Data: ChEMBL document CHEMBL5036324 (J Med Chem, 2021)
Calls of active or inactive are those of the source. No cut-off for these calls is given here.

Tests used:
[1] = molecular target: T1, TLR7 and TLR8 (Homo sapiens) (UniProt Q9NYK1+Q9NR97); assay: Agonist activity at human TLR7/8 expressed in human PBMC cells assessed as induction of MIP-1alpha production at 0.1 to 32 ug/ml incubated for 12 hrs by multiplexed immunoassay; type: cell-based; conditions: filed as agonist, dose 0.1-32 µg/ml
Outline: (§1)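 Healthy-volunteer PBMCs from a single donor were isolated by Ficoll−Hypaque gradient and plated at 2.0 × 10⁶ cells/mL. They were stimulated for 12 h with escalating compound concentrations. Supernatants were assayed in duplicate on a 41-analyte magnetic bead cytokine/chemokine panel read by Luminex. EC_max is the concentration giving maximal cytokine induction.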

[2] = molecular target: T1, TLR7 and TLR8 (Homo sapiens); assay: Agonist activity at human TLR7/8 expressed in human PBMC cells assessed as induction of IL-1beta production at 0.1 to 32 ug/ml incubated for 12 hrs by multiplexed immunoassay; type: cell-based; conditions: filed as agonist, dose 0.1-32 µg/ml; outline: as §1
[3] = molecular target: T1, TLR7 and TLR8 (Homo sapiens); assay: Agonist activity at human TLR7/8 expressed in human PBMC cells assessed as induction of TNF-alpha production at 0.1 to 32 ug/ml incubated for 12 hrs by multiplexed immunoassay; type: cell-based; conditions: filed as agonist, dose 0.1-32 µg/ml; outline: as §1
[4] = molecular target: T1, TLR7 and TLR8 (Homo sapiens); assay: Agonist activity at human TLR7/8 expressed in human PBMC cells assessed as induction of INF-alpha regulated IP-10 production at 0.1 to 32 ug/ml incubated for 12 hrs by multiplexed immunoassay; type: cell-based; conditions: filed as agonist, dose 0.1-32 µg/ml; outline: as §1
[5] = molecular target: T1, TLR7 and TLR8 (Homo sapiens); assay: Agonist activity at human TLR7/8 expressed in human PBMC cells assessed as induction of IL-12 production at 0.1 to 32 ug/ml incubated for 12 hrs by multiplexed immunoassay; type: cell-based; conditions: filed as agonist, dose 0.1-32 µg/ml; outline: as §1
[6] = Acute toxicity in BALB/c mouse assessed as mortality at 120 mg/kg, ip administered as single dose; type: organism-based; conditions: in vivo
[7] = Subacute toxicity in BALB/c mouse assessed as body weight loss at 1.73 g, ip administered as single dose; type: organism-based; conditions: in vivo
Outline: (§2)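 Subacute study in BALB/c mice, with treated and control groups. Body weight was recorded every day. Spleens were weighed and photographed, and tissues were examined by H&E staining.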

[8] = molecular target: T1, TLR7 and TLR8 (Homo sapiens); assay: Agonist activity at human TLR7/8 expressed in human PBMC cells assessed as induction of IFN-alpha2 production at 0.1 to 32 ug/ml incubated for 12 hrs by multiplexed immunoassay; type: cell-based; conditions: filed as agonist, dose 0.1-32 µg/ml; outline: as §1
[9] = molecular target: T1, TLR7 and TLR8 (Homo sapiens); assay: Agonist activity at human TLR7/8 expressed in human PBMC cells assessed as induction of INFgamma production at 0.1 to 32 ug/ml incubated for 12 hrs by multiplexed immunoassay; type: cell-based; conditions: filed as agonist, dose 0.1-32 µg/ml; outline: as §1
CT26 [10] = assay: Antitumor activity against mouse CT26 cells implanted in BALB/c mouse assessed as tumor growth inhibition at 50 ug, ip administered once a week in presence of anti-PD-1 antibodies and measured every 3 days for 23 days relative to control; type: functional; conditions: dose 50 µg; time 23 day
Outline: (§3)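 Subcutaneous CT26 tumours were grown in BALB/c mice, with cells cultured in DMEM/10% FBS. At a mean tumour size of 100 mm³, mice were randomised (n = 5/group). Agonist was given ip once weekly; anti-PD-1 or IgG isotype was given ip at 200 μg twice weekly. Tumour volume (V = 1/2ab²) was measured every 3 days. Mice were euthanised at 2000 mm³.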

[11] = molecular target: T1, TLR7 and TLR8 (Homo sapiens); assay: Agonist activity at human TLR7/8 expressed in human PBMC cells assessed as induction of MCP-1 production by measuring concentration required to induce maximal response incubated for 12 hrs by multiplexed immunoassay; type: cell-based; conditions: filed as agonist; outline: as §1
CT26 [12] = assay: Antitumor immunity against mouse CT26 cells implanted in BALB/c mouse assessed as increase in infiltration of CD8+ T cytotoxic lymphocytes at 25 ug, ip administered once a week for 23 days by flow cytometry analysis; type: functional, organism-based; conditions: dose 25.0 µg, time 23.0 day
Outline: (§4)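 CT26-bearing BALB/c mice (n = 5) were treated ip once weekly with agonist, alone or with anti-PD-1 (200 μg, twice weekly). Tumours were harvested 23 days after implantation, enzymatically and mechanically dissociated into single cells, and stained for surface markers plus intracellular FoxP3 after fixation/permeabilisation. Cells were gated within CD45⁺ for CD11c⁺ DCs, CD11b⁺F4/80⁺MHCII⁺ (M1), CD206⁺ (M2), CD3/CD4/CD8, and CD4⁺CD25⁺FoxP3⁺ Treg, then analysed by flow cytometry.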

CT26 [13] = assay: Antitumor activity against mouse CT26 cells implanted in BALB/c mouse assessed as fold increase in infiltration of CD11c+ in tumor cells at 25 ug, ip administered once a week for 23 days by flow cytometry analysis relative to R848; type: functional; conditions: dose 25 µg; time 23 day; outline: as §4
[14] = Subacute toxicity in BALB/c mouse assessed as body weight loss at 2.19 g, ip administered as single dose; type: organism-based; conditions: in vivo; outline: as §2
CT26 [15] = assay: Antitumor immunity against mouse CT26 cells implanted in BALB/c mouse assessed as increase in Teff/Treg ratio at 25 ug, ip administered once a week with anti-PD-1 antibody for 23 days by flow cytometry analysis; type: functional, organism-based; conditions: dose 25.0 µg, time 23.0 day; outline: as §4
[16] = molecular target: T1, TLR7 and TLR8 (Homo sapiens); assay: Agonist activity at human TLR7/8 expressed in human PBMC cells assessed as induction of IL-1beta production by measuring concentration required to induce maximal response incubated for 12 hrs by multiplexed immunoassay; type: cell-based; conditions: filed as agonist; outline: as §1
CT26 [17] = assay: Antitumor activity against mouse CT26 cells implanted in BALB/c mouse assessed as reduction in tumor size at 25 ug, ip administered once a week in presence of anti-PD-1 antibodies and measured every 3 days for 23 days; type: functional, organism-based; conditions: dose 25.0 µg, time 23.0 day; outline: as §3
[18] = molecular target: T1, TLR7 and TLR8 (Homo sapiens); assay: Agonist activity at human TLR7/8 expressed in human PBMC cells assessed as induction of TNFalpha production by measuring concentration required to induce maximal response incubated for 12 hrs by multiplexed immunoassay; type: cell-based; conditions: filed as agonist; outline: as §1
[19] = molecular target: T1, TLR7 and TLR8 (Homo sapiens); assay: Agonist activity at human TLR7/8 expressed in human PBMC cells assessed as induction of INF-gamma production by measuring concentration required to induce maximal response incubated for 12 hrs by multiplexed immunoassay; type: cell-based; conditions: filed as agonist; outline: as §1
CT26 [20] = assay: Antitumor immunity against mouse CT26 cells implanted in BALB/c mouse assessed as increase in M1 to M2 like TAM ratio at 25 ug, ip administered once a week for 23 days by flow cytometry analysis; type: functional, organism-based; conditions: dose 25.0 µg, time 23.0 day; outline: as §4
hERG (KCNH2) = hERG (KCNH2) (Homo sapiens, UniProt Q12809); assay: Inhibition of hERG expressed in HEK293 cells at 3 uM relative to control; type: cell-based; conditions: HEK293 cells expressing hERG
Sequence of hERG (KCNH2) (Q12809 whole entry): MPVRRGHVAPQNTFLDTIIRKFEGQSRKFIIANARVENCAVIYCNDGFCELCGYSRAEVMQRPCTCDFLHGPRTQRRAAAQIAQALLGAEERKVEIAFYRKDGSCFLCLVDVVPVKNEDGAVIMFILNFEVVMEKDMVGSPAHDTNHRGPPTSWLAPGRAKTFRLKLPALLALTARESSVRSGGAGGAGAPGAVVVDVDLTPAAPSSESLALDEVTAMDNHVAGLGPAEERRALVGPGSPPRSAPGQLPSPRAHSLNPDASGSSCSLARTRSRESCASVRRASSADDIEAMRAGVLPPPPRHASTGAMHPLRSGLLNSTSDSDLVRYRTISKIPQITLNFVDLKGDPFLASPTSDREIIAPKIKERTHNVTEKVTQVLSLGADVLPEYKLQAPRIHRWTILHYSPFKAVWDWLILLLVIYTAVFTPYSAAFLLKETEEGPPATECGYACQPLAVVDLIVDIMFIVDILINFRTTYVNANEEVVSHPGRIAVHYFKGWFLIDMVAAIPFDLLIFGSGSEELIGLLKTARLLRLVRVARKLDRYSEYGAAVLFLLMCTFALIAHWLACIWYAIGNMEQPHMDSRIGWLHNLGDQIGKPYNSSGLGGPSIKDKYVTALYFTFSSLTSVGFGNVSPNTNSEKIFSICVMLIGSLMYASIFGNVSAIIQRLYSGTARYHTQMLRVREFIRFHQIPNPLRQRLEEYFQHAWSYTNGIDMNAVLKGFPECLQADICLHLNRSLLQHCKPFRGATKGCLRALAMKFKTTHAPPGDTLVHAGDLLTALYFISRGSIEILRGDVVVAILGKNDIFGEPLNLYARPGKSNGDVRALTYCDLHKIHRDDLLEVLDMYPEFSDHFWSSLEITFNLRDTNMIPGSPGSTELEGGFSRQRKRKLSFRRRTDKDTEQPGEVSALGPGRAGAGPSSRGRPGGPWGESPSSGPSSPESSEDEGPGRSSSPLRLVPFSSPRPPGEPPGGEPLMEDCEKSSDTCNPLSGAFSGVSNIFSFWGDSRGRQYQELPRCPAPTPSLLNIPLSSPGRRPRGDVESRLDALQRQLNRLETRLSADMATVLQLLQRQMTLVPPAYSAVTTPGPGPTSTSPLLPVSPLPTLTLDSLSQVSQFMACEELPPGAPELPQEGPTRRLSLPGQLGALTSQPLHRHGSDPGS

[21] = Acute toxicity in BALB/c mouse assessed as mortality at 100 mg/kg, ip administered as single dose; type: organism-based; conditions: in vivo
[22] = molecular target: T1, TLR7 and TLR8 (Homo sapiens); assay: Agonist activity at human TLR7/8 expressed in human PBMC cells assessed as induction of IL-6 production by measuring concentration required to induce maximal response incubated for 12 hrs by multiplexed immunoassay; type: cell-based; conditions: filed as agonist; outline: as §1
[23] = Toxicity in BALB/c mouse implanted with mouse CT26 cells assessed as reduction in survival at 25 ug, ip administered once a week in presence of anti-PD-1 antibodies and measured 60 days post tumor implantation; type: organism-based; conditions: in vivo, 1440 h, dose 25 µg, time 60 day
Outline: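 Survival study in CT26-bearing BALB/c mice (n = 10 per group), treated from a tumor volume of 100 mm³. Dosing was 25 μg agonist ip once weekly plus anti-PD-1 antibody at 200 μg ip twice weekly; IgG isotype was the control. Mice were euthanized on signs of distress or at a total tumor size of 2000 mm³.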

[24] = molecular target: T1, TLR7 and TLR8 (Homo sapiens); assay: Agonist activity at human TLR7/8 expressed in human PBMC cells assessed as induction of IP-10 production by measuring concentration required to induce maximal response incubated for 12 hrs by multiplexed immunoassay; type: cell-based; conditions: filed as agonist; outline: as §1

With `COCCNc1nc(N)nc2ccc(Cc3ccc(CN(C)C)cc3)nc12` the Activity [1] was “Active”, the Activity [2] was “Active” and the Activity [3] was “Active”. The Activity [4] was “Active”, the Activity [5] was “Active” and the Activity [6] was “Toxic”. The Activity [7] was “Toxic”, the Activity [8] was “Active” and the Activity [9] was “Active”. The TGI (CT26 [10]) was 88.9%.
For `CCCCNc1nc(N)nc2ccc(Cc3ccc(CN(C)C)cc3)nc12`, the ECmax [11] was 0.1 µg/mL, the Activity (CT26 [12]) was “Active” and the “fold change (FC)” value (CT26 [13]) was 2. The Activity [14] was “Toxic”, the Activity (CT26 [15]) was “Active” and the ECmax [16] was 0.1 µg/mL. The Activity (CT26 [17]) was “Active”, the ECmax [18] was 0.1 µg/mL and the ECmax [19] was 0.1 µg/mL. The Activity (CT26 [20]) was “Active”, the inhibition at 3 µM (hERG (KCNH2)) was 63.2% and the Activity [21] was “Toxic”. For the same molecule, the ECmax [22] was 0.1 µg/mL, the Activity [23] was “Non-Toxic” and the ECmax [24] was 0.1 µg/mL.
